The source made the active and inactive calls. The rule behind the calls is not given here. Bridge positions count the residues as written; N and C are the ends. Square brackets hold non-standard residues; d marks the D form. Peptide text beside a SMILES is read from it. Mpa = O=C(O)CCS

Drawing on ChEMBL document CHEMBL3272081, “Oxytocin analogues with combined high smooth muscle and negligible antidiuretic activities. Investigation of position 7 in neurohypophyseal hormones” (J Med Chem, 1976), this text covers Activity and metabolised for six compounds.

The species named for series [1] is Rattus norvegicus. In words: Pressor activity in rat. The format is functional. In outline:
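Anesthetized male rats, per the U.S. Pharmacopeia. Potency is estimated by matches, with the USP posterior pituitary standard always injected before the analogue. Before each analogue dose, several standard doses are confirmed to give reproducible, unattenuated responses. Reported as USP U/mg ± SEM, five animals.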

Series [2] is filed under the species Rattus norvegicus. As to the kind of experiment: Antidiuretic activity in rat. The format is functional, Urine. An outline of the steps:
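Anesthetized male rats, Jeffers et al. method as modified by Sawyer. Specific activity is obtained against the USP standard using a Schild four-point design or matches. Reported as USP U/mg ± SEM, five animals per determination.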

Another series has as its system Gallus gallus. As to the kind of experiment: Induction of vasodepressor activity in conscious chicken. It counts as functional.
Series [3] addresses T1, Oxytocin receptor (Rattus norvegicus) (UniProt P70536).
T1 sequence (whole entry): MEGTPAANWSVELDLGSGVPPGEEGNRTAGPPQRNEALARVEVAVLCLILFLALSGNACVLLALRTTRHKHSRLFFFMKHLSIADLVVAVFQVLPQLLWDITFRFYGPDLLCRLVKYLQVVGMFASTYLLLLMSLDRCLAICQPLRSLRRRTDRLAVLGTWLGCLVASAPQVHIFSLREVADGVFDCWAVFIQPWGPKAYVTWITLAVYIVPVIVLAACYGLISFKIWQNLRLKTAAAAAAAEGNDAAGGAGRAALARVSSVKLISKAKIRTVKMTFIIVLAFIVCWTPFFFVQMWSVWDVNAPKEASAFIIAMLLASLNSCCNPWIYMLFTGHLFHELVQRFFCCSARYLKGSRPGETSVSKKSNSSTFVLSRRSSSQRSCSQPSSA
In words: Activity at rat oxytocin receptor in rat uterus assessed as uterotonic activity. The format is tissue-based. An outline of the steps:
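Isolated uterine horns from virgin rats in natural estrus, Holton method as modified by Munsick, bathed in Mg²⁺-free van Dyke–Hastings solution. Specific activity is derived against the USP standard by a Schild four-point design or by matches. Expressed as USP U/mg ± SEM, with at least three animals per determination.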

The next series is filed under the species Oryctolagus cuniculus. As to the kind of experiment: Induction of oxytocic activity in rabbit assessed as milk ejection. It counts as functional.
Series [4] is filed under the species Rattus norvegicus. In words: Pressor activity in rat after 45 mins. It counts as functional, organism-based.
Series [5] in a line: Drug metabolism in rat uterine homogenate assessed as compound inactivation after 30 mins. It counts as ADME, tissue-based, Uterus. The settings on record: read-out: Drug metabolism.
The nature of series [6]: Drug metabolism in rat uterine homogenate assessed as compound inactivation after 60 mins. It counts as ADME, tissue-based, Uterus. The settings on record: read-out: Drug metabolism.
Series [7] concerns Rattus norvegicus. As to the kind of experiment: Induction of vasodepressor activity in anesthetized male rat at 0.5 mg.
For series [8], the target named is T2, Oxytocin receptor (Homo sapiens) (UniProt P30559).
T2 sequence (whole entry): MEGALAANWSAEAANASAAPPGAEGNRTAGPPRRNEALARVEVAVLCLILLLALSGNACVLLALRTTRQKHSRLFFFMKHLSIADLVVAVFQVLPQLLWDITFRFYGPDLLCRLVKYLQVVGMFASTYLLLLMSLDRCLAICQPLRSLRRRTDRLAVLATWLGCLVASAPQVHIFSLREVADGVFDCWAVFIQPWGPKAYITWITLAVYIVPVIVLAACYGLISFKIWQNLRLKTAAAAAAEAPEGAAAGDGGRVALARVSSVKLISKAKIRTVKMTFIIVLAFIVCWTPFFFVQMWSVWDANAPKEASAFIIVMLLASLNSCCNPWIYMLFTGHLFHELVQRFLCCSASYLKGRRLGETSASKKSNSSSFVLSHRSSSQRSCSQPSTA
As to the kind of experiment: Activity at oxytocin receptor (unknown origin) assessed as oxytocic activity.

As for `CC[C@H](C)[C@@H]1NC(=O)[C@H](Cc2ccc(O)cc2)NC(=O)CCSSC[C@@H](C(=O)N[C@@H](C)C(=O)N[C@@H](CC(C)C)C(=O)NCC(N)=O)NC(=O)[C@H](CC(N)=O)NC(=O)[C@H](CCC(N)=O)NC1=O` ([Mpa]YIQNCALG-NH2; disulfide 1-6), the Activity was determined as 0.5 USP-U/mg in the series filed under Rattus norvegicus [1], 0.17 USP-U/mg in the series listed under Rattus norvegicus [2], 9.8 USP-U/mg in the series with Gallus gallus and 123 USP-U/mg in series [3].

As for `CC[C@H](C)[C@@H]1NC(=O)[C@H](Cc2ccc(O)cc2)NC(=O)CCSSC[C@@H](C(=O)N2CCC[C@H]2C(=O)N[C@@H](CC(C)C)C(=O)NCC(N)=O)NC(=O)[C@H](CC(N)=O)NC(=O)[C@H](CCC(N)=O)NC1=O`, the Activity was determined as 541 USP-U/mg in the series filed under Oryctolagus cuniculus; 1.44 USP-U/mg in the series listed under Rattus norvegicus [1]; 19 USP-U/mg in the series listed under Rattus norvegicus [2]; 975 USP-U/mg in the series with Gallus gallus; 803 USP-U/mg in [3].

Consider `CC[C@H](C)[C@@H]1NC(=O)[C@H](Cc2ccc(O)cc2)NC(=O)[C@@H](N)CSSC[C@@H](C(=O)N2CCC[C@H]2C(=O)N[C@@H](CC(C)C)C(=O)NCC(N)=O)NC(=O)[C@H](CC(N)=O)NC(=O)[C@H](CCC(N)=O)NC1=O` [OXYTOCIN], for which the Activity in the series filed under Oryctolagus cuniculus was 440 USP-U/mg; in the series listed under Rattus norvegicus [1], 3.1 USP-U/mg; in the series filed under Rattus norvegicus [2], 2.7 USP-U/mg; in the series with Gallus gallus, 507 USP-U/mg; in [3] it was 546 USP-U/mg. Also, the outcome in the series filed under Rattus norvegicus [4] was Active.

Consider `CC[C@H](C)[C@@H]1NC(=O)[C@H](Cc2ccc(O)cc2)NC(=O)CCSSC[C@@H](C(=O)NCC(=O)N[C@@H](CC(C)C)C(=O)NCC(N)=O)NC(=O)[C@H](CC(N)=O)NC(=O)[C@H](CCC(N)=O)NC1=O` ([Mpa]YIQNCGLG-NH2; disulfide 1-6), for which the metabolised at 0.5 h in series [5] was 3%. The Activity worked out at 0.5 USP-U/mg in the series listed under Rattus norvegicus [1], 0.062 USP-U/mg in the series filed under Rattus norvegicus [2], 17 USP-U/mg in the series with Gallus gallus and 355 USP-U/mg in series [3]. Also, in [6], the metabolised at 1 h amounted to 30%.

On to `CC[C@H](C)[C@@H]1NC(=O)[C@H](Cc2ccc(O)cc2)NC(=O)[C@@H](N)CSSC[C@@H](C(=O)N[C@@H](C)C(=O)N[C@@H](CC(C)C)C(=O)NCC(N)=O)NC(=O)[C@H](CC(N)=O)NC(=O)[C@H](CCC(N)=O)NC1=O` (H-CYIQNCALG-NH2; disulfide 1-6), for which the Activity came out at 0.4 USP-U/mg in the series listed under Rattus norvegicus [1], 0.08 USP-U/mg in the series filed under Rattus norvegicus [2], 4.8 USP-U/mg in the series on Gallus gallus and 22 USP-U/mg in [3].

Take `CC[C@H](C)[C@@H]1NC(=O)[C@H](Cc2ccc(O)cc2)NC(=O)[C@@H](N)CSSC[C@@H](C(=O)NCC(=O)N[C@@H](CC(C)C)C(=O)NCC(N)=O)NC(=O)[C@H](CC(N)=O)NC(=O)[C@H](CCC(N)=O)NC1=O` (H-CYIQNCGLG-NH2; disulfide 1-6): the Activity with Rattus norvegicus [7] was 25 mmHg; in the series listed under Oryctolagus cuniculus it was 224 USP-U/mg; in the series listed under Rattus norvegicus [1] it was 0.3 USP-U/mg; in the series filed under Rattus norvegicus [2], “<=0.01 USP-U/mg”; with Gallus gallus it was 5.3 USP-U/mg; in series [3], 65 USP-U/mg. Also, in series [8], the Activity was 68 U/mg.
